Results taken from ChEMBL document CHEMBL3351723, “New derivatives of lupane triterpenoids disturb breast cancer mitochondria and induce cell death” (Bioorg Med Chem, 2014).
Calls of active or inactive are those of the source. No cut-off for these calls is given here.

What was measured:
Liver microsome [1] = assay: Effect on mitochondrial transmembrane potential in Wistar Han rat liver mitochondria energized with succinate assessed as mitochondrial transmembrane electropotential at 0.133 ug/mg of protein (reference value: 216.0 +/- 7.4 mV); assay type: functional
Liver microsome [2] = assay: Effect on mitochondrial transmembrane potential in Wistar Han rat liver mitochondria energized with succinate assessed as mitochondrial transmembrane electropotential at 1.333 ug/mg of protein (reference value: 216.0 +/- 7.4 mV); assay type: functional
Method in brief: (§1)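 Isolated male Wistar rat liver mitochondria (1.5 mg protein) in 125 mM sucrose, 65 mM KCl, 5 mM KH2PO4, 2.5 mM MgCl2, 5 mM HEPES pH 7.4, 30°C, with 3 μM TPP+. Compound added for 1 min, then 10 mM succinate plus 3 μM rotenone. State 3 started with ADP (83.3 nmol/mg protein). ΔΨ read with a TPP+-selective electrode and calculated by the Kamo equation without binding correction.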

Liver microsome [3] = assay: Effect on mitochondrial transmembrane potential in Wistar Han rat liver mitochondria energized with succinate assessed as ADP depolarization at 0.333 ug/mg of protein (reference value: 34.7 +/- 1.4 mV); assay type: functional
Liver microsome [4] = assay: Effect on mitochondrial transmembrane potential in Wistar Han rat liver mitochondria energized with succinate assessed as time duration of lag phase at 0.133 ug/mg of protein (reference value: 82.8 +/- 23.5 sec); assay type: functional; method in brief: as §1
Liver microsome [5] = assay: Effect on mitochondrial transmembrane potential in Wistar Han rat liver mitochondria energized with succinate assessed as time duration of lag phase at 0.667 ug/mg of protein (reference value: 82.8 +/- 23.5 sec); assay type: functional; method in brief: as §1
Liver microsome [6] = assay: Effect on mitochondrial transmembrane potential in Wistar Han rat liver mitochondria energized with succinate assessed as time duration of lag phase at 1.333 ug/mg of protein (reference value: 82.8 +/- 23.5 sec); assay type: functional; method in brief: as §1
Liver microsome [7] = assay: Effect on mitochondrial transmembrane potential in Wistar Han rat liver mitochondria energized with succinate assessed as mitochondrial transmembrane electropotential at 0.133 ug/mg of protein (reference value: 204.2 +/- 5.6 mV); assay type: functional
Liver microsome [8] = assay: Effect on mitochondrial transmembrane potential in Wistar Han rat liver mitochondria energized with succinate assessed as mitochondrial transmembrane electropotential at 1.333 ug/mg of protein (reference value: 204.2 +/- 5.6 mV); assay type: functional; method in brief: as §1
Liver microsome [9] = assay: Effect on mitochondrial transmembrane potential in Wistar Han rat liver mitochondria energized with succinate assessed as time duration of lag phase at 0.667 ug/mg of protein (reference value: 33.0 +/- 4.6 sec); assay type: functional; method in brief: as §1
MDA-MB-231 = assay: Cytotoxicity against human MDA-MB-231 cells at 0.125 to 2 ug/ml after 1 to 5 days by sulforhodamine B assay; assay type: functional, cell-based
Method in brief: (§2)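 Sulforhodamine B growth assay in high-glucose DMEM with 10% FBS. Cancer cells seeded at 1×10^4 cells/ml; compound (0.125–2 μg/ml) added 24 h after seeding and left for 1, 3 or 5 days. Cells fixed, total mass stained. Expressed as % of untreated cells at the same time point. Mean ± SEM, five independent experiments.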

MCF7 = assay: Cytotoxicity against human MCF7 cells at 0.125 to 2 ug/ml after 1 to 5 days by sulforhodamine B assay; assay type: functional, cell-based; method in brief: as §2
Liver microsome [10] = assay: Effect on mitochondrial transmembrane potential in Wistar Han rat liver mitochondria energized with succinate assessed as mitochondrial transmembrane electropotential at 0.667 ug/mg of protein (reference value: 198.0 +/- 5.6 mV); assay type: functional
Liver microsome [11] = assay: Effect on mitochondrial transmembrane potential in Wistar Han rat liver mitochondria energized with succinate assessed as ADP depolarization at 0.667 ug/mg of protein (reference value: 23.9 +/- 3.3 mV); assay type: functional
[12] = test system: Liver mitochondria (Rattus norvegicus); assay: Effect on mitochondrial transmembrane potential in Wistar Han rat liver mitochondria energized with succinate assessed as time duration of lag phase at 0.333 ug/mg of protein (reference value: 40.5 +/- 4.5 sec)

Compound: C=C(C)[C@@H]1CC[C@]2(COC(=O)C[n+]3ccc(N(C)C)cc3)CC[C@]3(C)[C@H](CC[C@@H]4[C@@]5(C)CC[C@H](OC(=O)C[n+]6ccc(N(C)C)cc6)C(C)(C)[C@@H]5CC[C@]43C)[C@@H]12.[Cl-].[Cl-]
- Activity (Liver microsome [1]): 212 mV
- Activity (Liver microsome [2]): 201 mV
- Activity (Liver microsome [3]): 29 mV
- TIME (Liver microsome [4]): 0.0233 h
- TIME (Liver microsome [5]): 0.026 h
- TIME (Liver microsome [6]): 0.033 h

Compound: C=C(C)[C@@H]1CC[C@]2(COC(=O)CC[n+]3ccc(N(C)C)cc3)CC[C@]3(C)[C@H](CC[C@@H]4[C@@]5(C)CC[C@H](OC(=O)CC[n+]6ccc(N(C)C)cc6)C(C)(C)[C@@H]5CC[C@]43C)[C@@H]12.[Cl-].[Cl-]
- Activity (Liver microsome [7]): 206 mV
- Activity (Liver microsome [8]): 199 mV
- TIME (Liver microsome [9]): 0.00894 h
- inhibition (MDA-MB-231): Active
- inhibition (MCF7): Active

Compound: C=C(C)[C@@H]1CC[C@]2(COC(=O)C(CC)[n+]3ccc(N(C)C)cc3)CC[C@]3(C)[C@H](CC[C@@H]4[C@@]5(C)CC[C@H](OC(=O)C(CC)[n+]6ccc(N(C)C)cc6)C(C)(C)[C@@H]5CC[C@]43C)[C@@H]12 (some centres undefined)
- Activity (Liver microsome [10]): 193 mV
- Activity (Liver microsome [11]): 23 mV
- TIME [12]: 0.0121 h
